Series [1] has as its target Virion infectivity factor (Human immunodeficiency virus type 1 group M subtype B (isolate NY5)(HIV-1)) (UniProt P12504). Put plainly: Antagonist activity against HIV-1 GFP-tagged Vif in human HEK293FT cells co-expressing HA-tagged A3G assessed as downregulation of Vif expression expression at 50 uM measured after 16 hrs by immunoblotting method. The class given is cell-based. The following applies: Human immunodeficiency virus 1. The essentials:
(§1)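 HEK293FT cells co-expressing HA-tagged A3G and either GFP-tagged Vif or Vif were incubated with or without compound (50 µM) for 16 h. Cell extracts were immunoblotted with anti-HA (A3G), anti-GFP (Vif) and anti-GAPDH antibodies. Untreated cells served as the comparison, and choline chloride was included as a negative control in the triazole series.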
On the technique in general: A western blot detects proteins with antibodies after separation by electrophoresis.

Series [2] has the same target. Put plainly: Antagonist activity against HIV-1 Vif in human H9 cells expressing A3G assessed as inhibition of viral replication by reverse transcriptase assay relative to vehicle-treated control. The class given is cell-based. To be noted: Human immunodeficiency virus 1. The essentials: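 Antiviral activity was measured against wild-type HIV-1 in non-permissive (A3G-expressing) H9 cells and reported as IC50. RN-18 was the positive control, and cells cultured without inhibitor were the negative control. Selected compounds were tested across doses, and MTS cell viability was checked in parallel at 50 µM.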

The target is the same in series [3]. Description: Antagonist activity against HIV-1 GFP-tagged Vif in human HEK293FT cells co-expressing HA-tagged A3G assessed as upregulation of A3G levels at 50 uM measured after 16 hrs by immunoblotting method. The class given is cell-based. The following applies: Human immunodeficiency virus 1. The essentials: as §1
The target is the same in series [4]. Description: (§2) Antagonist activity against HIV-1 Vif in human MT4 cells assessed as inhibition of viral infection at 50 uM measured after 16 hrs by cell-based assay. The following applies: Human immunodeficiency virus 1. The essentials: (§3)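 Antiviral activity was measured against wild-type HIV-1 in permissive MT-4 cells as a Vif-specificity counter-screen. RN-18 was the positive control, and cells cultured without inhibitor were the negative control. "No activity" means no inhibition at 50 µM.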

Series [5] has the same target. Put plainly: Antagonist activity against HIV-1 Vif in human MT4 cells assessed as inhibition of viral infection at 50 and 100 uM measured after 16 hrs by cell-based assay. The following applies: Human immunodeficiency virus 1.
The next series deals with HeLa. Description: Cytotoxicity against human HeLa cells at 50 uM measured after 16 hrs by MTS assay relative to DMSO control. Format: cell-based. (Formazan colour is commonly taken as a measure of viable cells.)
For series [6], the target named is Virion infectivity factor (Human immunodeficiency virus type 1 group M subtype B (isolate NY5)(HIV-1), UniProt P12504). Described as §2. On the set-up: species or system Human immunodeficiency virus 1. The essentials:
as §3

Structures are written as SMILES. Active and inactive are the calls of the source. Unless noted, the calls are words filed in the database; no cut-off is given here.

Sequence of Virion infectivity factor (Human immunodeficiency virus type 1 group M subtype B (isolate NY5)(HIV-1)) (P12504 whole entry): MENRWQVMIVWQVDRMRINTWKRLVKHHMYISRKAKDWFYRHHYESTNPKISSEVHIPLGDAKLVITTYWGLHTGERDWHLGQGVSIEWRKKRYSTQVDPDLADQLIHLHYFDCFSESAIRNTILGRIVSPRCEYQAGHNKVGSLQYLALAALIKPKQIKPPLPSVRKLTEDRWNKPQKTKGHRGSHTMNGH
Sequence of Virion infectivity factor (P12504 whole entry): as above

Regarding `COc1ccccc1NC(=O)c1ccccc1Sc1ccc([N+](=O)[O-])cc1`, the result in series [1] and in series [3] was Active. Besides, the inhibition result in series [2] was “Dose-dependent effect”. For the same molecule, the result in series [4] and in series [5] was inactive. In addition, the Activity result in the series on HeLa is recorded as “Non-Toxic”.
`COC(=O)c1ccc(Sc2ccccc2-c2cn(-c3c(OC)cccc3OC)nn2)cc1`: the inhibition entry in series [2] was “Dose-dependent effect”. Further, in series [4], the result was inactive. For the same molecule, the Activity result in the series on HeLa is recorded as “Non-Toxic”.
With `COC(=O)c1ccc(Sc2ccccc2-c2cn(-c3cc(OC)ccc3OC)nn2)cc1`, the outcome in series [1] and in series [3] was Active. Also, the outcome in series [4] was inactive.
Regarding `COc1ccccc1-c1nnc(-c2ccccc2Sc2ccc([N+](=O)[O-])cc2)o1`, the result in series [1] and in series [3] was Active.
Consider `COc1ccc(Sc2ccccc2-c2cn(-c3c(F)cccc3OC)nn2)cc1`, for which, in series [4], the outcome was inactive.
Still for that read-out and setting: to `COc1cccc(F)c1-n1cc(-c2ccccc2Sc2ccc(C(F)(F)F)cc2)nn1` belongs “inactive”.
As to `COc1ccc(OC)c(-n2cc(-c3ccccc3S(=O)(=O)c3ccc([N+](=O)[O-])cc3)nn2)c1`, the inhibition result in series [2] is “Dose-dependent effect”. In addition, the outcome in series [4] was inactive. Moreover, in the series with HeLa, the Activity result was “Non-Toxic”.
Consider `COc1ccc(OC)c(-n2cc(-c3ccccc3S(=O)(=O)c3ccc(N)cc3)nn2)c1`, for which the outcome in series [1] and in series [3] was Active. The inhibition result in series [2] was “Dose-dependent effect”. Further, the outcome in series [4] was inactive. Also, in the series with HeLa, the Activity entry is “Non-Toxic”.
Consider `COc1ccc(OC)c(-n2cc(-c3ccccc3Sc3ccc(N)cc3)nn2)c1`, for which the result in series [4] was inactive.
As for `COC(=O)c1ccc(S(=O)(=O)c2ccccc2-c2cn(-c3c(F)cccc3OC)nn2)cc1`, in series [4], the result was inactive.
For `COc1ccc(-n2cc(-c3ccccc3Sc3ccc(C(=O)O)cc3)nn2)c(OC)c1`, the result in series [4] was inactive.
With `COC(=O)c1ccc(S(=O)(=O)c2ccccc2-c2cn(-c3cccc(OC)c3OC)nn2)cc1`, the outcome in series [4] was inactive.
Consider `COc1ccccc1-n1cc(-c2ccccc2S(=O)(=O)c2ccc(C(=O)O)cc2)nn1`, for which the outcome in series [1] and in series [3] was Active. Also, the outcome in series [4] was inactive.
With `COc1ccc(-n2cc(-c3ccccc3S(=O)(=O)c3ccc(C(=O)O)cc3)nn2)c(OC)c1`, the result in series [4] was inactive.
Still for that read-out and setting: then `COc1cccc(-n2cc(-c3ccccc3Sc3ccc(C(=O)O)cc3)nn2)c1OC`, with “inactive”; and `COC(=O)c1ccc(S(=O)(=O)c2ccccc2-c2cn(-c3ccc(OC)cc3OC)nn2)cc1`, with “inactive”; and `COc1ccccc1-n1cc(-c2ccccc2Sc2ccc(C(=O)O)cc2)nn1`, with “inactive”.
As to `COc1ccc(S(=O)(=O)c2ccccc2-c2cn(-c3ccc(OC)cc3OC)nn2)cc1`, the result in series [4] was inactive.
Take `COc1ccccc1-c1noc(-c2ccccc2Sc2ccc([N+](=O)[O-])cc2)n1`: the outcome in series [1] and in series [3] was Active. For the same molecule, in series [6], the IC50 entry is reported as “Not Active”.
Regarding `COc1ccccc1-n1cc(-c2ccccc2S(=O)(=O)c2ccc([N+](=O)[O-])cc2)nn1`, the outcome in series [4] was inactive.
Turning to `COc1ccc(Sc2ccccc2-c2cn(-c3c(OC)cccc3OC)nn2)cc1`, the outcome in series [4] was inactive.
Consider `COc1ccccc1-n1cc(-c2ccccc2S(=O)(=O)c2ccc(N)cc2)nn1`, for which the result in series [1] and in series [3] was Active. Moreover, the outcome in series [4] was inactive.
Turning to `COc1cccc(F)c1-n1cc(-c2ccccc2Sc2ccc([N+](=O)[O-])cc2)nn1`, the result in series [4] was inactive.
Still for that read-out and setting: to `COC(=O)c1ccc(S(=O)(=O)c2ccccc2-c2cn(-c3cc(OC)ccc3OC)nn2)cc1` belongs “inactive”; to `COc1cccc(-n2cc(-c3ccccc3Sc3ccc(N)cc3)nn2)c1OC`, “inactive”.
The same measure, in the same setting: to `COc1cccc(F)c1-n1cc(-c2ccccc2S(=O)(=O)c2ccc(C(F)(F)F)cc2)nn1` belongs “inactive”.
For the molecule `COc1ccc(OC)c(-n2cc(-c3ccccc3S(=O)(=O)c3ccc(C(=O)O)cc3)nn2)c1`, the outcome in series [1] and in series [3] was Active. In addition, the outcome in series [4] was inactive.
On to `COc1ccc(OC)c(-n2cc(-c3ccccc3Sc3ccc([N+](=O)[O-])cc3)nn2)c1`, for which the outcome in series [1] and in series [3] was Active. Also, in series [2], the inhibition entry was “Dose-dependent effect”. In addition, in series [4], the result was inactive. Besides, the Activity result in the series on HeLa is listed as “Non-Toxic”.
As to `COc1ccc(-n2cc(-c3ccccc3S(=O)(=O)c3ccc(N)cc3)nn2)c(OC)c1`, the outcome in series [4] was inactive.
For the molecule `COc1ccccc1-n1cc(-c2ccccc2Sc2ccc(C(F)(F)F)cc2)nn1`, the result in series [1] and in series [3] was Active. The inhibition result in series [2] was “Dose-dependent effect”. The result in series [4] was inactive. In the series on HeLa, the Activity result is “Non-Toxic”.
Take `COc1ccccc1-n1cc(-c2ccccc2Sc2ccc([N+](=O)[O-])cc2)nn1`: the outcome in series [1] and in series [3] was Active. The IC50 entry in series [6] is reported as “Not Active”.
In the case of `COc1cccc(-n2cc(-c3ccccc3S(=O)(=O)c3ccc([N+](=O)[O-])cc3)nn2)c1OC`, the outcome in series [4] was inactive.
`COc1cccc(-n2cc(-c3ccccc3S(=O)(=O)c3ccc(C(=O)O)cc3)nn2)c1OC`: the outcome in series [4] was inactive.
`COc1ccccc1-n1nncc1-c1ccccc1Sc1ccc([N+](=O)[O-])cc1`: the outcome in series [1] and in series [3] was Active.
`COC(=O)c1ccc(Sc2ccccc2-c2cn(-c3ccc(OC)cc3OC)nn2)cc1`: the inhibition entry in series [2] was “Dose-dependent effect”. In series [4], the result was inactive. The Activity result in the series with HeLa was “Non-Toxic”.
`COC(=O)c1ccc(S(=O)(=O)c2ccccc2-c2cn(-c3c(OC)cccc3OC)nn2)cc1`: the outcome in series [4] was inactive.
Take `COC(=O)c1ccc(Sc2ccccc2-c2cn(-c3cccc(OC)c3OC)nn2)cc1`: the inhibition entry in series [2] is “Dose-dependent effect”. Besides, the result in series [4] was inactive. Also, in the series on HeLa, the Activity result is given as “Non-Toxic”.
Turning to `COc1cccc(-n2cc(-c3ccccc3S(=O)(=O)c3ccc(N)cc3)nn2)c1OC`, in series [4], the result was inactive.
Still for that read-out and setting: then `COc1ccc(-n2cc(-c3ccccc3S(=O)(=O)c3ccc([N+](=O)[O-])cc3)nn2)c(OC)c1`, with “inactive”.
Same read-out and setting: to `COc1cccc(OC)c1-n1cc(-c2ccccc2S(=O)(=O)c2ccc(C(=O)O)cc2)nn1` belongs “inactive”; to `COc1ccc(S(=O)(=O)c2ccccc2-c2cn(-c3c(F)cccc3OC)nn2)cc1`, “inactive”.
For the molecule `COc1cccc(-n2cc(-c3ccccc3Sc3ccc([N+](=O)[O-])cc3)nn2)c1OC`, the inhibition entry in series [2] is “Dose-dependent effect”. In series [4], the result was inactive. Further, in the series on HeLa, the Activity entry is listed as “Non-Toxic”.
As to `COc1cccc(OC)c1-n1cc(-c2ccccc2Sc2ccc([N+](=O)[O-])cc2)nn1`, the result in series [4] was inactive.

These data come from ChEMBL document CHEMBL4431339, “1,2,3-Triazoles as Amide Bioisosteres: Discovery of a New Class of Potent HIV-1 Vif Antagonists” (J Med Chem, 2016).
